Results pooled from the literature.
Protocols differ between the studies behind these lines.
ACSL4: Long-chain-fatty-acid--CoA ligase 4 (ACSL4, Homo sapiens, UniProt O60488)
RIOK3: Serine/threonine-protein kinase RIO3 (RIOK3, Homo sapiens, UniProt O14730)
DAPK1: Death-associated protein kinase 1 (DAPK1, Homo sapiens, UniProt P53355)

Compound | target | read-out | action | technique | concentration | measurement | result
CC1(COc2ccc(CC3SC(=O)NC3=O)cc2)CCCCC1 (stereo not drawn) | ACSL4 | enzyme activity | inhibitor | – | 10 µM | inhibition | 20%
C[C@]1(O)CCCN(c2nc(Nc3ccc(S(=O)(=O)N[C@H]4CC[C@H](CN5CCN(c6ccc(C7CCC(=O)NC7=O)cc6F)CC5)CC4)cc3F)ncc2C(F)(F)F)C1 (stereo partly drawn) | RIOK3 | binding | – | competition with immobilised ligand | 1 µM | remaining binding | 100%
COc1ccc2oc(-c3ccc4nc(N)oc4c3)c/c(=N\c3ccccc3NC(=O)CCN)c2c1 | DAPK1 | binding | – | – | 1 µM | remaining binding | 104%
C1=C/COCc2cc(ccc2OCCN2CCCC2)Nc2nccc(n2)-c2cccc(c2)COC/1 | DAPK1 | binding | – | – | 0.1 µM | remaining binding | 64%
Cc1cc(S(=O)(=O)N[C@H]2CC[C@H](CN3CCN(c4ccc(C5CCC(=O)NC5=O)cc4F)CC3)CC2)ccc1Nc1ncc(C(F)(F)F)c(N2CCC[C@](C)(O)C2)n1 (stereo partly drawn) | RIOK3 | binding | – | competition with immobilised ligand | 1 µM | remaining binding | 58%
COc1ccc(CC2SC(=O)NC2=O)cc1 (stereo not drawn) | ACSL4 | enzyme activity | inhibitor | – | 10 µM | inhibition | 13%
C[C@]1(O)CCCN(c2nc(Nc3ccc(S(=O)(=O)N[C@H]4CC[C@H](CN5CCN(c6ccc(C7CCC(=O)NC7=O)cc6F)CC5)CC4)cc3Cl)ncc2C(F)(F)F)C1 (stereo partly drawn) | RIOK3 | binding | – | competition with immobilised ligand | 1 µM | remaining binding | 52%
CCCCC(=O)Nc1ccc(-c2ccc3ncn(CCC)c(=O)c3c2)cn1 | Serine/threonine-protein kinase MAK (MAK, Homo sapiens, UniProt P20794) | binding | – | competition with immobilised ligand | 0.5 µM | remaining binding | 71%
C#Cc1cc(-c2cc(Nc3nc(N[C@@H](C)c4ccc(F)cn4)ncc3Cl)n[nH]2)ccc1C=O | Non-receptor tyrosine-protein kinase TNK1 (TNK1, Homo sapiens, UniProt Q13470) | enzyme activity | inhibitor | – | 0.2 µM | inhibition | 74.8%
CN1CCc2c(c3ccccc3n2Cc2ccc(C(=O)NO)cc2)C1 | Protein deacetylase HDAC6 (HDAC6, Homo sapiens, UniProt Q9UBN7) | enzyme activity | inhibitor | fluorescence | 0.5 µM | inhibition | 94.8%
CNS(=O)(=O)c1ccc(Nc2ncc(C(F)(F)F)c(N3CCC[C@](C)(O)C3)n2)c(C)c1 | RIOK3 | binding | – | competition with immobilised ligand | 1 µM | remaining binding | 99%
CCN1/C(=C/C(C)=O)Sc2ccc(F)cc21 | 5-hydroxytryptamine receptor 1B (HTR1B, Homo sapiens, UniProt P28222) | ligand displacement | – | radioligand | 10 µM | inhibition | 1.73%
